In PubChem BioAssay:
Activity calls are given as the source filed them.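 Rule for the calls, unless noted: active = viability at or under a set limit in both replicates, limit being median viability minus 3 SD (cut at about 48% in these data, passing the limit was not always enough); inconclusive = at or under the limit in just one replicate; inactive = at or above the limit in both replicates.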

Tests used:
[1] = reducers of endogenous Her2 protein level, primary screen, SKBR3 breast tumor cells, AlphaScreen, ATP viability (AID 461;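 active = Her2 level under about 52% in both replicate screens, with viability over 70% of control, limit read from the data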;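 for Her2 level: lower value means less Her2 protein in the cells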;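 for viability: percent of carrier control wells set as 100% viability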); settings: 18-24 h, measured here: SKBR3 viability, ATP luminescence, at 10 µM
[2] = biological target: Receptor tyrosine-protein kinase erbB-2 (Homo sapiens) (UniProt P04626); test: as above; settings: 18-24 h, at 10 µM, stronger effect = lower value
Sequence of Receptor tyrosine-protein kinase erbB-2 (Homo sapiens) (P04626 whole entry, looked up): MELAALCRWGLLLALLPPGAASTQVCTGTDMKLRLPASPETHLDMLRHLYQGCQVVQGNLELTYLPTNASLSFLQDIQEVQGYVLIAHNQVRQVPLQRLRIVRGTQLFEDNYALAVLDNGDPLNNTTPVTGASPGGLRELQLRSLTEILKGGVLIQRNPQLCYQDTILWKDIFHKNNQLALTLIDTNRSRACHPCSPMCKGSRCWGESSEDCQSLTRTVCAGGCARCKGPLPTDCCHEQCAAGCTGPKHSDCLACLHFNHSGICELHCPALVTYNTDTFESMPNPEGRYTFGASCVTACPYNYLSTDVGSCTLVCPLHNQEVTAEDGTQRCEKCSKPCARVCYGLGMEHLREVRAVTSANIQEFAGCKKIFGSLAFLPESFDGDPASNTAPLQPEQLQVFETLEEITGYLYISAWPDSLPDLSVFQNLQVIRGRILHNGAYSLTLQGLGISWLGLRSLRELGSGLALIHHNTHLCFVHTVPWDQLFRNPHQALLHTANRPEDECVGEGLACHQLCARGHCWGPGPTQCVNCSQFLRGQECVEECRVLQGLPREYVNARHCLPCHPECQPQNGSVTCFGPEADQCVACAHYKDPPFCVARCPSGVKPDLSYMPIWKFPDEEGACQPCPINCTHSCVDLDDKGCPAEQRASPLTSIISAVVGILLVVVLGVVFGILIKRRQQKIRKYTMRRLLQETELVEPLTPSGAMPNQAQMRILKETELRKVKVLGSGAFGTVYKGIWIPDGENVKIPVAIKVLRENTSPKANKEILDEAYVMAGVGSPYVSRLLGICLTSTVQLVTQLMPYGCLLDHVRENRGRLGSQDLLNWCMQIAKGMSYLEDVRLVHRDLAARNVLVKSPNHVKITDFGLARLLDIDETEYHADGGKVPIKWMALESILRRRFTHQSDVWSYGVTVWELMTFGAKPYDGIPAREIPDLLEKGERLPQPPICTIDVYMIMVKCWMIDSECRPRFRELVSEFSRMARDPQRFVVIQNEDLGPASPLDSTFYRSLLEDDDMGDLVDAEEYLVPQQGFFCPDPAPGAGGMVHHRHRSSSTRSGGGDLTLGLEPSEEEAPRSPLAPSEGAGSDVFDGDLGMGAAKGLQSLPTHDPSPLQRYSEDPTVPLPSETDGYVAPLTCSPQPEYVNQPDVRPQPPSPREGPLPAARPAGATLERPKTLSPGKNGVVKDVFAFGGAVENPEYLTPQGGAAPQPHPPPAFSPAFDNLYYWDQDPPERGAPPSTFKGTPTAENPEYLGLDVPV

[3] = SK-BR-3 cell growth inhibitors, pilot screen, 24 h, human (AID 572;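 active = viability at or below 10% of carrier control in both of two separate runs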;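 note: compound exposure lasted between 18 and 24 h rather than exactly 24 h; 100% = carrier-treated control wells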); settings: SK-BR-3 viability, CellTiter-Glo luminescence, at 10 µM, stronger effect = lower value
[4] = HUVEC growth inhibition – cell-based, human, primary screen (AID 575;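 active = viability at or below 30% in both replicate assays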;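 note: 100% = median of untreated cell wells with 0.1% DMSO on each plate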); settings: HUVEC proliferation, CellTiter-Glo luminescence, 72 h; at 10 µM; stronger effect = lower value
Summary of the method: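 Test system: primary human umbilical vein endothelial cells; medium: endothelial basal medium with 2% FBS plus growth supplements; dosing: 10 µM compound only; times: 72 h treatment at 37 °C; signal: CTG luminescence; read-out: % viability relative to median vehicle-well signal on each plate; control set: vehicle and MePR control wells; plate: 384-well, collagen-coated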

[5] = growth inhibitors of H69AR lung tumor, primary screen, human, duplicate replicates (AID 580); settings: H69AR lung tumor cells viability, ATP luminescence, 72 h; at 10 µM; stronger effect = lower value;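 note: 100% = mean luminescence of untreated wells and 0% = no signal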
[6] = reversal of MRP1-mediated doxorubicin resistance, pilot screen, H69AR cells, doxorubicin co-treatment (AID 601;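 active = viability loss from added drug above about 55%, and viability with drug at most 40%, in both replicates, limit read from the data, passing the limit was not always enough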); settings: CellTiter-Glo, 72 h, at 10 µM; for differential viability (reversal): stronger effect = higher value
[7] = 384-well plate pilot, post-Golgi transport modulator project, inhibition of yeast transport mutant growth (AID 636; in the data active = inhibition above about 31%); settings: absorbance 615 nm, about 18 h, stronger effect = higher value
[8] = growth suppression of yeast trafficking mutant, preliminary HTS, modulators of trafficking downstream of Golgi apparatus project, 1536-format plate, OD 615 nm (AID 637; in the data active = inhibition above about 30%); settings: yeast transport mutant growth, absorbance 615 nm, 18 h; stronger effect = higher value
[9] = H69AR cells + 2 uM doxorubicin, measured here: viability with 2 uM doxorubicin, stronger effect = lower value
[10] = H69AR cells, compound alone cytotoxicity

SMILES	viability [1] [%]	Her2 level [2]	viability [3]	viability [4]	viability [5]	differential viability (reversal) ([6]; H69AR cells + 2 uM doxorubicin)	viability [6, 9] [%]	viability [6, 10] [%]	inhibition [7]	inhibition [8]
Cc1ccc(O)c(C(CC(=O)N2CCCC2)c2ccccc2)c1 (stereo not given)	89	101% (inactive)	89% (inactive)	92.4% (inactive)	94.8% (inactive)	12.3% (inactive)	82.5	94.8	-0.38% (inactive)	-6.83% (inactive)
COCCn1c(SCc2csc(-c3ccccc3)n2)nc2ccccc21	94	98.5% (inactive)	94% (inactive)	71.5% (inactive)	88.5% (inactive)	-2.99% (inactive)	91.5	88.5	1.3% (inactive)	-8.03% (inactive)
O=C(Nc1cccc2ccccc12)c1cnccn1	82	88.5% (inactive)	82% (inactive)	92.3% (inactive)	95% (inactive)	12.5% (inactive)	82.5	95	-7.53% (inactive)	-1.59% (inactive)
C#CC(CO)N(CCN(Cc1ccccc1)C(C#C)CO)Cc1ccccc1 (stereo not given)	107	85% (inactive)	107% (inactive)	79.4% (inactive)	90.3% (inactive)	9.04% (inactive)	81.3	90.3	-7.16% (inactive)	1.5% (inactive)
N/C(=N/O)c1nc(N2CCCC2)nc(N(c2ccccc2)c2ccccc2)n1	108	93.5% (inactive)	108% (inactive)	75.9% (inactive)	65.2% (inactive)	5.79% (inactive)	59.4	65.2	-6.62% (inactive)	3.17% (inactive)
c1ccc(-c2ccccc2OCCn2cncn2)cc1	93	79% (inactive)	93% (inactive)	104% (inactive)	99.8% (inactive)	15.9% (inactive)	83.9	99.8	-5.41% (inactive)	0.98% (inactive)
O=C(COc1ccccc1)N1CCN(C(=O)c2cccc(F)c2)CC1	112	90% (inactive)	112% (inactive)	102% (inactive)	101% (inactive)	13.9% (inactive)	86.7	101	-8.11% (inactive)	6.72% (inactive)
CC(C)C(NC(=O)c1ccccc1NC(=O)c1ccco1)C(=O)O (stereo not given)	114	77.5% (inactive)	114% (inactive)	94.8% (inactive)	91.6% (inactive)	2.44% (inactive)	89.1	91.6	-8.24% (inactive)	6.98% (inactive)
COc1ccc(C2C(C(=O)c3sc(C)nc3C)=C(O)C(=O)N2CCN(C)C)cc1OC (stereo not given)	108	111% (inactive)	108% (inactive)	99.3% (inactive)	86.7% (inactive)	-8.1% (inactive)	94.8	86.7	-2.27% (inactive)	-2.79% (inactive)
O=C(NCC(c1cccnc1)N1CCOCC1)c1cccs1 (stereo not given)	101	75.5% (inactive)	101% (inactive)	89.6% (inactive)	92.5% (inactive)	-0.595% (inactive)	93.1	92.5	-2.24% (inactive)	11.2% (inactive)
CCOC(=O)CSc1nnc([C@H](CC(C)C)NC(=O)OC(C)(C)C)o1	109	106% (inactive)	109% (inactive)	94% (inactive)	94.6% (inactive)	-0.88% (inactive)	95.5	94.6	-3.6% (inactive)	-3.71% (inactive)
Cc1csc(NC(=O)c2cc3c(s2)-c2ccccc2OC3)n1	91	92.5% (inactive)	91% (inactive)	75% (inactive)	37.7% (active)	-17.7% (inactive)	55.5	37.7	-2.82% (inactive)	-1% (inactive)
Cc1ccccc1-n1c(=O)c2ccccc2n2nnnc12	80	112% (inactive)	80% (inactive)	101% (inactive)	93% (inactive)	-1.09% (inactive)	94.1	93	0% (inactive)	-15.6% (inactive)
CCOC(=O)N1CCN(C(=O)CSc2nnc(-c3cc(OC)cc(OC)c3)o2)CC1	86.5	75.5% (inactive)	86.5% (inactive)	92.7% (inactive)	85.7% (inactive)	-3.85% (inactive)	89.5	85.7	-5.66% (inactive)	-1% (inactive)
